The values that follow come from ChEMBL document CHEMBL1148276, “Oral bioavailability of a new class of micro-opioid receptor agonists containing 3,6-bis[Dmt-NH(CH(2))(n)]-2(1H)-pyrazinone with central-mediated analgesia” (J Med Chem, 2004).

As usually defined, the Ki is a dissociation constant, usually derived from enzyme kinetics or from competition with a known ligand. A high value points to weaker binding. A word on the IC50: it is the point on the concentration scale where inhibition reaches its midpoint.

Structures are written as SMILES.

The target of assay [1] is Mu-type opioid receptor (Rattus norvegicus, UniProt P33535). Kind of assay: Compound was tested for binding affinity towards Opioid receptor mu 1 by displacing [3H]DAGO radioligand in rat brain P2 synaptosomes membranes. In kind it is cell membranes.
In assay [2] the target is Mu-type opioid receptor (Cavia porcellus, UniProt P97266). Kind of assay: Compound was tested for Opioid receptor mu 1 agonism in isolated tissues from guinea pig ileum. In kind it is functional, tissue-based.
For assay [3], the system named is Opioid receptors; mu & delta. Kind of assay: Selectivity ratio of Ki of delta-opioid receptor to mu-opioid receptor. In kind it is protein assay. Summed up:
(§1)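 Competition binding at equilibrium (2.5 h, 22 °C) on rat brain P2 synaptosomal membranes, preincubated to strip endogenous opioids, washed with protease inhibitor, stored in 20% glycerol at -80 °C; [3H]DAMGO (μ) or [3H]DPDPE (δ); nonspecific binding with 2 μM unlabeled peptide; GF/C filtration; Ki by Cheng-Prusoff, duplicates, 5-8 doses, 3-5 preparations.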

The target in assay [4] is Delta-type opioid receptor (Mus musculus, UniProt P32300). In words: Compound was tested for opioid receptor delta 1 agonism or antagonism in mouse vas deferens. In kind it is functional, tissue-based.
Assay [5] concerns the target Delta-type opioid receptor (Rattus norvegicus, UniProt P33533). In words: Compound was tested for binding affinity towards opioid receptor delta 1 by displacing [3H]DPDPE radioligand in rat brain P2 synaptosomes membranes. In kind it is cell membranes. In outline:
as §1

The species named for assay [6] is Mus musculus. Kind of assay: Potency relative to morphine in tail flick test in mice, perorally. Format: functional. In outline:
(§2)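 Male Swiss-Webster mice (20-25 g); radiant-heat tail-flick, baseline 2-3 s, cutoff 8 s; dosing icv or sc in saline pH 7, po in water; readings from 10, 15 or 30 min respectively until return to baseline; AUC of latency vs time, 5-7 mice per point; relative potency from doses giving analgesia equivalent to morphine.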

For assay [7], the system named is Mus musculus. In words: Potency relative to morphine in hot plate test in mice, subcutaneously. Format: functional. (Hot-plate and tail-flick tests time the reaction to a heat stimulus.)
Assay [8] has as its system Mus musculus. Kind of assay: Potency relative to morphine in tail flick test in mice, intracerebroventricularly; Vale ranges from 50-63. Format: functional. Summed up: as §2
Assay [9] deals with Mus musculus. In words: Potency relative to morphine in tail flick test in mice, subcutaneously. In kind it is functional. Summed up:
as §2

The species entered for assay [10] is Mus musculus. In words: Potency relative to morphine in hot plate test in mice, perorally; Vale ranges from 0.16-0.24. Format: functional.
Assay [11] deals with Mus musculus. Kind of assay: Potency relative to morphine in hot plate test in mice, intracerebroventricularly; Vale ranges from 18-21. Format: functional.

Delta-type opioid receptor (Mus musculus, UniProt P32300), sequence (P32300 whole entry): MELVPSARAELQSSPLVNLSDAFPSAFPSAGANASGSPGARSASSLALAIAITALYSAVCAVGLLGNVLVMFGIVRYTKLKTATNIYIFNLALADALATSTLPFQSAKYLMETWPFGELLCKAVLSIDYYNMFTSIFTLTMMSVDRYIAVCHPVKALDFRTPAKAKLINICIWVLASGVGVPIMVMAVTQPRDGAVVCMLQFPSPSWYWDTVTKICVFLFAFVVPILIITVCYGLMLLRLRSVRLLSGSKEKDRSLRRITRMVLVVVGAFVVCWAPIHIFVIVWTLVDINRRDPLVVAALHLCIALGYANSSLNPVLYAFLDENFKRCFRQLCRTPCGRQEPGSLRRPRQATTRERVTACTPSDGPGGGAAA
Delta-type opioid receptor (Rattus norvegicus, UniProt P33533), sequence (P33533 whole entry): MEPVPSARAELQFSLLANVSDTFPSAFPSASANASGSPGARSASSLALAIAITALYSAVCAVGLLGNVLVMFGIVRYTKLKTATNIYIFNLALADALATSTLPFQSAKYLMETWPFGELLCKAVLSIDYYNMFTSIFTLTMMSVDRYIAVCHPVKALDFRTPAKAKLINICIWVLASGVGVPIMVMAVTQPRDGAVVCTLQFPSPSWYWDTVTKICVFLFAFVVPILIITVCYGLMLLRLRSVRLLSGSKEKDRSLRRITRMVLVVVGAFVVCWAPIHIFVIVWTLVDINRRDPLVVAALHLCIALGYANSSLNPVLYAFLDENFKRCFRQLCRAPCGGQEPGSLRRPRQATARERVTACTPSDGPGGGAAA
Mu-type opioid receptor (Rattus norvegicus, UniProt P33535), sequence (P33535 whole entry): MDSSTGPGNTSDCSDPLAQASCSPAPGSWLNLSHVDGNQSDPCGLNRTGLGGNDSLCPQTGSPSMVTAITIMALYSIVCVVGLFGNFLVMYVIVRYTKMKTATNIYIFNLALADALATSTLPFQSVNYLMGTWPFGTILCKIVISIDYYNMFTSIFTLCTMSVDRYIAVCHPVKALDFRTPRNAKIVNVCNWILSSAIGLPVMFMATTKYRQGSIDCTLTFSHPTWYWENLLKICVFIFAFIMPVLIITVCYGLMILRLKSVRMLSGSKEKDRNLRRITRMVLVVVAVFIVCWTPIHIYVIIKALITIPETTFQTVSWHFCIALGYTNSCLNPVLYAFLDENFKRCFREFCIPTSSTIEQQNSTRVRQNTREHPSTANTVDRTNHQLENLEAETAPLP
Mu-type opioid receptor (Cavia porcellus, UniProt P97266), sequence (P97266 whole entry): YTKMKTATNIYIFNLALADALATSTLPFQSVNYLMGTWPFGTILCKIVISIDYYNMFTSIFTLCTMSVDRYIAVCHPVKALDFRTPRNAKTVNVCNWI

For `Cc1cc(O)cc(C)c1CC(N)C(=O)NCc1nc(O)c(CNC(=O)C(N)Cc2c(C)cc(O)cc2C)nc1C` (stereo not given), the Ki is 1.16 nM in assay [1] and 15.7 nM in assay [5]. In addition, the IC50 in assay [2] was 1690 nM; in assay [4] it was more than 10000 nM. The Ratio in assay [3] worked out at 13.5.
Taken in the same sequence, the figures for `Cc1cc(O)cc(C)c1CC(N)C(=O)NCCCCc1nc(O)c(CCCCNC(=O)C(N)Cc2c(C)cc(O)cc2C)nc1C` (stereo not given) were 0.114 nM, 23.2 nM, 1.9 nM, 41.5 nM and 204.
As to `Cc1cc(O)cc(C)c1CC(N)C(=O)NCCc1nc(O)c(CCNC(=O)C(N)Cc2c(C)cc(O)cc2C)nc1C` (stereo not given), the IC50 in assay [2] was 12.9 nM; in assay [4], more than 10000 nM. Moreover, the inhibition constant (Ki) in assay [5] came to 7.26 nM.
Take `Cc1nc(CCCNC(=O)C(N)Cc2ccc(O)cc2)c(O)nc1CCCNC(=O)C(N)Cc1ccc(O)cc1` (stereo not given): the results for the inhibitory constant (Ki) in [1] and in [5] were 25.7 nM and 435 nM, respectively. Further, the Ratio in assay [3] stood at 17.
On the same counts, the results for `Cc1nc(CCCCNC(=O)C(N)Cc2ccc(O)cc2)c(O)nc1CCCCNC(=O)C(N)Cc1ccc(O)cc1` (stereo not given) are 70.2 nM, 2190 nM and 31.
Taken in the same sequence, the figures for `Cc1nc(CCNC(=O)C(N)Cc2ccc(O)cc2)c(=O)[nH]c1CCNC(=O)C(N)Cc1ccc(O)cc1` (stereo not given) were 309 nM, 2900 nM and 9.4.
As to `Cc1nc(CNC(=O)C(N)Cc2ccc(O)cc2)c(=O)[nH]c1CNC(=O)C(N)Cc1ccc(O)cc1` (stereo not given), the Ratio in assay [3] came to 4. Further, the Ki in [5] worked out at 1830 nM.
Turning to `Cc1cc(O)cc(C)c1CC(N)C(=O)NCCCc1nc(O)c(CCCNC(=O)C(N)Cc2c(C)cc(O)cc2C)nc1C.Cl.Cl` (stereo not given), the Activity stood at 0.42 in assay [6]; 0.55 in [7]; 63 in assay [8]; 0.63 in [9]; 0.24 in [10]; 21 in assay [11]. Further, the Ki stood at 0.042 nM in [1] and 13.2 nM in assay [5]. The IC50 is 1.33 nM in assay [2] and more than 1000 nM in [4]. Further, in assay [3], the Ratio was 307.
